# Experimental data gathered from unrelated publications.
# Lines come from different studies, so protocols differ.
# Target: Serine/threonine-protein kinase 4 (STK4, Homo sapiens, UniProt Q13043)
# Sequence (Q13043 1-487, as in one of the studies): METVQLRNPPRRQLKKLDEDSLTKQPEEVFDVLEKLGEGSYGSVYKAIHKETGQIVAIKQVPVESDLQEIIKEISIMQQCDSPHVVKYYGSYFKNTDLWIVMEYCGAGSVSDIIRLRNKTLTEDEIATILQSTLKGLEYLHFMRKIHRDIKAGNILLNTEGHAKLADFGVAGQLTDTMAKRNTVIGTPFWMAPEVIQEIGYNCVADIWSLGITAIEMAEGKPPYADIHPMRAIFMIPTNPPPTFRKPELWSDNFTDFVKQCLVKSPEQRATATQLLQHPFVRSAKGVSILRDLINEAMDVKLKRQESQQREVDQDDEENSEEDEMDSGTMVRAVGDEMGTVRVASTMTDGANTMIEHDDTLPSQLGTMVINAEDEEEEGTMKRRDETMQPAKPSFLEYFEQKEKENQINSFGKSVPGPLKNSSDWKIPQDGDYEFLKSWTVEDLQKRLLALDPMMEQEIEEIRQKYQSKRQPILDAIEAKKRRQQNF
Compound,assay,conditions,remaining binding
CN(C)c1nccc(-c2cnn3ncccc23)n1,binding,1 µM,100%
O=C(c1ccc(Nc2ncc(Cl)c(-c3cc4ccccc4s3)n2)cc1)N1CCC(N2CCCC2)CC1,"binding, competition with immobilised ligand",1 µM,100%
C[C@H]1CCN(c2nccc(-c3cnn4ncccc34)n2)C1,binding,1 µM,82%
CNC(=O)c1ccc(Nc2ncc(C(F)(F)F)c(NCc3nccnc3N(C)S(C)(=O)=O)n2)cc1,"cell-free assay, competition with immobilised ligand",0.1 µM,97%
FC(F)(F)Oc1cccc(-c2cnc3ccc(-c4ccncc4)nn23)c1,"cell-free assay, competition with immobilised ligand",5 µM,100%
Cc1c(C(=O)O)cc(-c2ccc(C3CCNCC3)cc2)c2ccc(-c3ccc(C(F)(F)F)cc3)cc12,"binding, competition with immobilised ligand",1 µM,95%
N[C@@H]1CCN(c2nccc(-c3cnn4ncccc34)n2)C1,binding,1 µM,100%
CCCOc1ccc([C@@H]2[C@@H](C(=O)O)[C@H](c3ccc4c(c3)OCO4)CN2CC(=O)Nc2c(CC)cccc2CC)cc1,"cell-free assay, competition with immobilised ligand",1 µM,95%
Cc1cnc(Nc2ccc(C(=O)N3CCC(N4CCCC4)CC3)cc2)nc1-c1cc2ccccc2s1,"binding, competition with immobilised ligand",1 µM,100%
CC1CCCN1c1nccc(-c2cnn3ncccc23)n1 (centres unmarked),binding,1 µM,98%
O=C(NCCCN1CCOCC1)c1ccc(Nc2ncc(Cl)c(-c3ccc(Cl)s3)n2)cc1,"binding, competition with immobilised ligand",1 µM,90%
CCC(=O)N[C@H]1CC[C@@H](C(=O)N(C)c2ccc(-c3nc4ccccc4o3)cc2)C1,"cell-free assay, competition with immobilised ligand",1 µM,100%
COc1ncc2cc3ccccc3nc2c1C#N,"cell-free assay, competition with immobilised ligand",5 µM,96%
Nc1ncc2c(n1)-c1c([nH]c3ccc(C#CC4CC4)cc13)CCCC2,"binding, competition with immobilised ligand",1 µM,100%
O=C(Nc1c[nH]nc1C(=O)NC1CCNCC1)c1cc(F)cc(F)c1,"binding, competition with immobilised ligand",1 µM,100%
COc1cnc(Nc2cccc(S(N)(=O)=O)c2)nc1N1CCN(c2ccccc2)CC1,"binding, competition with immobilised ligand",1 µM,100%
c1cnn2ncc(-c3ccnc(N4CCC45COC5)n3)c2c1,binding,1 µM,89%
O=C(NCCCC1CCCCC1)c1ccc(CNC(=O)c2cnn(-c3ccccc3)c2C(F)(F)F)cc1,"cell-free assay, competition with immobilised ligand",0.1 µM,100%
F[C@@H]1CCN(c2nccc(-c3cnn4ncccc34)n2)C1,binding,1 µM,91%
CSc1cccnc1N1CCN(Cc2nc3ccccc3[nH]2)CC1,"cell-free assay, competition with immobilised ligand",1 µM,85%
